Test results as given in publication PMC5814546 (Clinical Pharmacokinetics, 2017).

Key:
Assay type in all cases: in vivo, human
[1] = Phase I single ascending dose study of ALZ-801 loose-filled capsule; conditions: plasma, ALZ-801 capsule 172 and 300 mg doses
Procedure, shortened: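 Single fasted oral loose-filled capsules; 172 mg in 36 healthy subjects over 50 y (parallel, randomized 1:1:1), 300 mg in 15 subjects over 50 y. Plasma sampled over 48 h into K3 EDTA on ice, spun 2000g 10 min 4 °C, stored at or below −20 °C. LC-MS assay; non-compartmental analysis; Tmax as median (range).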

[2] = Phase I multiple ascending dose study of ALZ-801 capsule and tablet; conditions: plasma; for AUC24: mean ± SD
[3] = Urine drug recovery, renal clearance and estimate of oral bioavailability; conditions: for Mean Ae / CLr: Cohort D, 24-h urine; for CLr: mean ± SD
Procedure, shortened: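 Cohort D: 265 mg immediate-release tablet in the fed state (meal 30 min pre-dose), once on day 1, twice daily days 2–6, once on day 7. Urine was collected over 24 h on days 1 and 7 and assayed by LC-MS (LLOQ 30 ng/mL ALZ-801, 100 ng/mL tramiprosate). Renal clearance was calculated as Ae divided by plasma AUC24.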

- median T max [1]: approximately 5 h
- AUC24 ([2]; Day 1, fed, ALZ-801 tablet 265 mg (Cohort D)): 1810 ± 348 ng·h/mL
- AUC24 ([2]; Day 7, fed, ALZ-801 tablet 265 mg twice daily (Cohort D)): 5470 ± 1030 ng·h/mL
- median T max ([2]; days 7 and 14, all dosing regimens): 5 h
- T max range ([2]; single oral dose of ALZ-801, day 1): 2 to 16 h
- CLr ([3]; Day 1, ALZ-801 tablet 265 mg): 652 ± 161 mL/min
- CLr ([3]; Day 7, ALZ-801 tablet 265 mg): 575 ± 218 mL/min
- mean CLr (range) ([3]; across dosing cohorts and days, Study 2): 500 to 1570 mL/min
SMILES: O=C(O)CCS(=O)(=O)O [NRM5074]
- Mean Ae ([3]; Day 1, ALZ-801 tablet 265 mg): 70.8 mg
- Mean Ae ([3]; Day 7, ALZ-801 tablet 265 mg): 188.7 mg
